Publication PMC6467287 (Bioorganic & medicinal chemistry letters, 2018)

Experiments:
MCF7 breast cancer cells = assay: Effects on MCF7 cells; format: cell-based; settings: for cytotoxicity of C17 hydrolysis products: viability of MCF7 cells
[1] = test system: DUBs (decomposition of high molecular weight ubiquitinated proteins, HMW-Ub) in HEK 293T cell lysates; format: biochemical; settings: for DUB inhibitory activity, SAR statement in words: ring B amine modification; for stabilization of the HMW-Ub pool (in words): HEK 293T HA-Ub lysates, 37 °C; for increase of inhibitory potency (factor): relative to C4
[2] = test system: endogenous K48-linked HMW ubiquitin pool in untransfected HEK 293T lysates; format: biochemical; settings: read-out: EC50 for stabilization of the endogenous K48-linked HMW ubiquitin pool
SENP6 = biological target: T1, SENP6 (Homo sapiens, UniProt Q9GZR1); assay: SENP6-catalyzed deSUMOylation of RanGap; format: biochemical; settings: 30 min at room temperature with inhibitor
T1 sequence (Q9GZR1 628-1112): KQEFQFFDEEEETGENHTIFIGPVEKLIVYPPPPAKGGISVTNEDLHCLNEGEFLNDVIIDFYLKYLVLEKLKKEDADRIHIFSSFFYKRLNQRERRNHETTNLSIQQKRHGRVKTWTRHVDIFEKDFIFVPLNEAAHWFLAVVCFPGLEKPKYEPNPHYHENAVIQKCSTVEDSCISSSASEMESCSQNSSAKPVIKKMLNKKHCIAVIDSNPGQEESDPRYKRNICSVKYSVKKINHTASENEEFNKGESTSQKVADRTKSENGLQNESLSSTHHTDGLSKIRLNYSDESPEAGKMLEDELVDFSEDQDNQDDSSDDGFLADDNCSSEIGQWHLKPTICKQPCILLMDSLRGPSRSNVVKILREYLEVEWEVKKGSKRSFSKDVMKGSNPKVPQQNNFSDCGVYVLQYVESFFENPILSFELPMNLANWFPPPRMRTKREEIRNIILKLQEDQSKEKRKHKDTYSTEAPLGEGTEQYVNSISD
Outline: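 His6-tagged SENP6 catalytic domain (aa 628-1112, 200 nM) was preincubated with test compound for 30 min at room temperature. SUMOylated His6-RanGap1 catalytic domain (aa 418-588, 3 μM) was then added for 10 min at 37 °C. Reactions were quenched in Laemmli buffer, resolved by SDS-PAGE and blotted with anti-His6 antibody.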

[3] = test system: 26S proteasome (flux through the ubiquitin-proteasome system); assay: G76VUb-GFP assay in HEK 293T cells; format: cell-based; settings: HEK 293T cells expressing G76VUb-GFP
K562 leukemia cells = assay: Effects on K562 leukemia cells; format: cell-based; settings: for accumulation of K48-linked HMW-Ub / Bcr-Abl level: 50 μM, 2 h; for Bcr-Abl level: anti-Abl immunoblot
Outline: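 K562 cells were treated with test compound (50 μM, 2 h) and immunoblotted for K48-linked ubiquitin and for Bcr-Abl (anti-Abl); Bcr-Abl was also tested over a dose range. For the bortezomib series, cells got test compound (50 μM) with or without bortezomib (6 μM) for 4 h. Lysates were sonicated in SDS before PAGE. Cell cycle was read by FACS, scoring G1 and sub-G1 (apoptotic) cells.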

[4] = biological target: DUBs (USP9x, USP19, USP7/8, USP28/15, UCHL5, UCHL3, UCHL1) in HEK 293T cell lysates (Homo sapiens, UniProt Q93009); assay: HA-Ub-VS activity profiling of HEK 293T cell lysates; format: biochemical; settings: HEK 293T cell lysate
Outline: (§1)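 HEK 293T lysate (1.5 mg/ml) was treated with test compound (25 μM) or DMSO, then HA-Ub-VS (1.5 μM) was added, or both were added together. Timed aliquots were anti-HA blotted. For the dilution test, lysate (15 mg/ml) was preincubated with compound (250 μM) for 30 min, diluted tenfold, then given HA-Ub-VS (1.5 μM). USP7 was read by anti-USP7 blot as the probe-shifted band.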

[5] = test system: DUBs (USP9x, USP19, USP7/8, USP28/15, UCHL5, UCHL3, UCHL1) in HEK 293T cell lysates; assay: as above; format: biochemical
Outline: as §1

trypsin = assay: Trypsin-catalyzed hydrolysis of diarylcarbonates; format: biochemical
Outline: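 The diarylcarbonate served as substrate for trypsin. Hydrolysis velocity was measured across substrate concentrations, and Km and kcat were derived from the velocity versus substrate concentration plot.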

USP9x = USP9x (Homo sapiens, UniProt Q93008); assay: Time-dependent inhibition of recombinant USP9x; format: biochemical; settings: read-out: kon of commercially available DUB inhibitors (range)
[6] = test system: NCc1ccc(OC(=O)Oc2ccc3ccccc3c2)cc1; assay: purified protein, by the assay type; settings: other: chymotrypsin; 37.0 °C
[7] = test system: N/N=C/NCc1ccc(OC(=O)Oc2ccc3ccccc3c2)cc1; assay: purified protein, by the assay type; settings: other: chymotrypsin; 37.0 °C

Sequence of DUBs (USP9x, USP19, USP7/8, USP28/15, UCHL5, UCHL3, UCHL1) in HEK 293T cell lysates (Homo sapiens, UniProt Q93009) (Q93009 whole entry): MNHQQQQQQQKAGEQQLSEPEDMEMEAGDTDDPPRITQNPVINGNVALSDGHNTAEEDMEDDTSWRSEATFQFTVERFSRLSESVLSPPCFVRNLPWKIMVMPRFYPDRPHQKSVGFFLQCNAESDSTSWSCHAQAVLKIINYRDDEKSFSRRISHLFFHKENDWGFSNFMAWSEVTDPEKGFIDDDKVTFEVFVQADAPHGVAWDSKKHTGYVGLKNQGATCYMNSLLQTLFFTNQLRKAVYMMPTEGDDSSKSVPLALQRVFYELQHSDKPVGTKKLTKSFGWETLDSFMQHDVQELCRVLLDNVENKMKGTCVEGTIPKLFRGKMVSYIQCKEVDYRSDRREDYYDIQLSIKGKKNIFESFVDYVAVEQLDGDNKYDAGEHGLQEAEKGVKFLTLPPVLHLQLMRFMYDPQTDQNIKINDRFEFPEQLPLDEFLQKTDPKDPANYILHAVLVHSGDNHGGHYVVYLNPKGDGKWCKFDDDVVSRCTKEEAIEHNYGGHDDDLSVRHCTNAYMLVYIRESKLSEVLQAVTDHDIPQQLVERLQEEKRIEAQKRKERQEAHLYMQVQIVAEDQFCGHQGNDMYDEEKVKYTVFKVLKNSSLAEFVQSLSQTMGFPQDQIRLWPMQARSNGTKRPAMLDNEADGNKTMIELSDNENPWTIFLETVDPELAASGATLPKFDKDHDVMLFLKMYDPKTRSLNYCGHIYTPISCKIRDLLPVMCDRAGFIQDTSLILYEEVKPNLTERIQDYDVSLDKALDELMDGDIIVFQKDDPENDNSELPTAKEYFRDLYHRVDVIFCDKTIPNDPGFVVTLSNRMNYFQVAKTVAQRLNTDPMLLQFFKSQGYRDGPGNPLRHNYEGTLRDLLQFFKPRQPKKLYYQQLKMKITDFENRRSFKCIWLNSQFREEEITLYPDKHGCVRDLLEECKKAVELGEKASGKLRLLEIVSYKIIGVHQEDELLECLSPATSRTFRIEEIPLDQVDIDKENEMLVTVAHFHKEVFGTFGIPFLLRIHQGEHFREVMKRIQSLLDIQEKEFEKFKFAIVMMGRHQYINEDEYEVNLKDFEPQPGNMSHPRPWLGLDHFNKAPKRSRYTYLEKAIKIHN
Sequence of USP9x (Q93008 whole entry, species assumed): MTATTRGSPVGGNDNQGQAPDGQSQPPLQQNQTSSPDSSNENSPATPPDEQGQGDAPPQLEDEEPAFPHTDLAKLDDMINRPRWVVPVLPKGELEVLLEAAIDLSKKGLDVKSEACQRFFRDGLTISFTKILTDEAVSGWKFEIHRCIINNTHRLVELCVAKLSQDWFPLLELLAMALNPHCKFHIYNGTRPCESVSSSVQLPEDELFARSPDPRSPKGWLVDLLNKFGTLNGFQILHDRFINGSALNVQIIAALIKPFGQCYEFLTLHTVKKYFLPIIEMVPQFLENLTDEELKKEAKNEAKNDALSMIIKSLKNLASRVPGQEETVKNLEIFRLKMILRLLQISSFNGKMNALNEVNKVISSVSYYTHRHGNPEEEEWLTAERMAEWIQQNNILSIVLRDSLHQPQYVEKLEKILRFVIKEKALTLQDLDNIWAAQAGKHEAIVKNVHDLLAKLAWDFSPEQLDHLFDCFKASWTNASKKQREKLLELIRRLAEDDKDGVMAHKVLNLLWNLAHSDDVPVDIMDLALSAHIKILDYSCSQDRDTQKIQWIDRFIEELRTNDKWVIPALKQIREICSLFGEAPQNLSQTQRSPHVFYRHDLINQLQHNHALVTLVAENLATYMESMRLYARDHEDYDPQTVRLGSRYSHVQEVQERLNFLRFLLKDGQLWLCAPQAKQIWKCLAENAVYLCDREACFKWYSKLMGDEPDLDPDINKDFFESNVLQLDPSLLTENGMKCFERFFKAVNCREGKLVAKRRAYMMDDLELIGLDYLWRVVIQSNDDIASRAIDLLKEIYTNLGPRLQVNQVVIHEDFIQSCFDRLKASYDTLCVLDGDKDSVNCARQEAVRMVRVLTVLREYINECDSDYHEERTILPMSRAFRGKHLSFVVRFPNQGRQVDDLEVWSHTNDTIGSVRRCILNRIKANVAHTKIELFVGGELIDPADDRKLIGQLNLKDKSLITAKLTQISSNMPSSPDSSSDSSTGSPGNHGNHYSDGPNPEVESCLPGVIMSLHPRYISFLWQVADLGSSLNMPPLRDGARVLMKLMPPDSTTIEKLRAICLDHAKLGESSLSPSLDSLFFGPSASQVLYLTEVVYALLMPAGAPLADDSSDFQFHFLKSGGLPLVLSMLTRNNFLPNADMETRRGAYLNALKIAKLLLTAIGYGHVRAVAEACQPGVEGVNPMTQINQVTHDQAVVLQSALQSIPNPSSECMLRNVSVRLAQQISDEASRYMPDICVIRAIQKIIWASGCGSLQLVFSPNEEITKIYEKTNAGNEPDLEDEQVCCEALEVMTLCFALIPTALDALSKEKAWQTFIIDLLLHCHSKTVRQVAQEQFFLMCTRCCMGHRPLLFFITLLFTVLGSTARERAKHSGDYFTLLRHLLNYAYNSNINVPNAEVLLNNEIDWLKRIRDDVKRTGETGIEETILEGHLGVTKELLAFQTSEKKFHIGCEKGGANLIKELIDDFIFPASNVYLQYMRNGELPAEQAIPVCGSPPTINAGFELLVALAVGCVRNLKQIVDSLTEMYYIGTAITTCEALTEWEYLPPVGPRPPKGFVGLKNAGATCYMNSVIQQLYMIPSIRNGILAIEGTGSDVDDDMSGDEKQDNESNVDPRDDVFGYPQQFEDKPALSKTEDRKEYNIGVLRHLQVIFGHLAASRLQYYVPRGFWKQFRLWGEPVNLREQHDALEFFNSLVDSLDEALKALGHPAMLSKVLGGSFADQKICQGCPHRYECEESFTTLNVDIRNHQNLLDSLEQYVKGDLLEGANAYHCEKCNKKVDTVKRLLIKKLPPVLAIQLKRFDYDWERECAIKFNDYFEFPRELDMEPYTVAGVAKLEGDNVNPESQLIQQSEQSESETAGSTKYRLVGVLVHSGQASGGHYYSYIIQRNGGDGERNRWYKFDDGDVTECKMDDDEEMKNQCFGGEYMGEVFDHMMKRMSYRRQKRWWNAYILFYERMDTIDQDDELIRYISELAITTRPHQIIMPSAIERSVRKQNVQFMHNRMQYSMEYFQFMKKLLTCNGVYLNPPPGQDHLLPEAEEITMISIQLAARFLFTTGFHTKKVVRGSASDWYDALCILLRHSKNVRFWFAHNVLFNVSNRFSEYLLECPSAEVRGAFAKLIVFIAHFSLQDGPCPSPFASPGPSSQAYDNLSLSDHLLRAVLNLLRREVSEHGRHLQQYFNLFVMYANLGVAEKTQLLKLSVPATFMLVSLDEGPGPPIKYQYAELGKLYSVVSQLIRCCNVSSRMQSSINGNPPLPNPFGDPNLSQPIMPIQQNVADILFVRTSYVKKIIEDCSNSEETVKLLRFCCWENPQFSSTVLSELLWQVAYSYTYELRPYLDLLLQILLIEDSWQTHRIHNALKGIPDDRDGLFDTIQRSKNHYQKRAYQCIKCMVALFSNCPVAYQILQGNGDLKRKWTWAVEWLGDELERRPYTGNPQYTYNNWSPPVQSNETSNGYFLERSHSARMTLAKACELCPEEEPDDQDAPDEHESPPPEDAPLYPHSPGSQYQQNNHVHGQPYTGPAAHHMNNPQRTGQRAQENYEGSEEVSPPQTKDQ

Compound: Oc1ccc2ccccc2c1 [2-naphthol]
- cytotoxicity of C17 hydrolysis products (MCF7 breast cancer cells): not cytotoxic

Compound: NCc1ccc(O)cc1 [4-aminomethylphenol]
- cytotoxicity of C17 hydrolysis products (MCF7 breast cancer cells): not cytotoxic

Compound: CC(C)(C)OC(=O)NCc1ccc(OC(=O)Oc2ccccc2)cc1 [C3]
- DUB inhibitory activity, SAR statement in words [1]: activity was lost

Compound: O=C(Oc1ccccc1)Oc1ccc(CNCc2ccc(Cl)cc2)cc1 [C5]
- DUB inhibitory activity, SAR statement in words [1]: retained DUB inhibitory activity

Compound: NCc1ccc(OC(=O)Nc2ccccc2)cc1 [C7]
- stabilization of the HMW-Ub pool (in words) [1]: did not stabilize

Compound: NCc1ccc(NC(=O)Oc2ccccc2)cc1 [C8]
- stabilization of the HMW-Ub pool (in words) [1]: did not stabilize

Compound: NCc1ccc(OC(=O)Oc2ccc(Cl)cc2)cc1 [C14]
- EC50 [2]: < 50 µM
- inhibition of SENP6-catalyzed deSUMOylation of RanGap (SENP6): failed to inhibit
- GFP fluorescence in G76VUb-GFP assay [3]: failed to increase
- increase of inhibitory potency (factor) [1]: approximately 10
- accumulation of K48-linked HMW-Ub (K562 leukemia cells): caused the accumulation
- Bcr-Abl level (K562 leukemia cells): decrease

Compound: NCc1ccc(OC(=O)Oc2ccc(Br)cc2)cc1 [C15]
- EC50 [2]: < 50 µM
- inhibition of SENP6-catalyzed deSUMOylation of RanGap (SENP6): failed to inhibit
- GFP fluorescence in G76VUb-GFP assay [3]: failed to increase
- increase of inhibitory potency (factor) [1]: approximately 10
- accumulation of K48-linked HMW-Ub (K562 leukemia cells): caused the accumulation
- Bcr-Abl level (K562 leukemia cells): decrease

Compound: NCc1ccc(OC(=O)Oc2ccc3ccccc3c2)cc1 [C17]
- accumulation of soluble HMW-Ub (MCF7 breast cancer cells; MCF7 cells, 50 μM, 4 h): caused the accumulation
- Mdm2 levels (MCF7 breast cancer cells; MCF7 cells, 4 h): decreased
- p21/WAF1 levels (MCF7 breast cancer cells; MCF7 cells, 4 h): robust increase
- p53 levels (MCF7 breast cancer cells; MCF7 cells, 4 h): concomitant increase
- cell viability (MCF7 breast cancer cells; MCF7 cells, treated every 24 h, 72 h, Alamar Blue): cell viability decreased
- EC50 [2]: < 50 µM
- inhibition of USP7 (anti-USP7 immunoblot after HA-UbVS) [4]: inhibition of USP7 was confirmed
- HA-Ub-VS labeling of DUB bands ([5]; compound (25 μM) and HA-Ub-VS (1.5 μM) added simultaneously): no inhibition of DUB labeling was observed
- HA-Ub-VS labeling of DUB bands ([5]; lysate treated with compound (25 μM) followed by HA-Ub-VS (1.5 μM)): decreasing the labeling of all the bands
- HA-Ub-VS labeling of DUB bands ([5]; pre-incubated with compound (250 μM) 30 min, diluted 10-fold before HA-Ub-VS): labeling was reduced
- GFP fluorescence in G76VUb-GFP assay [3]: failed to increase
- accumulation of K48-linked HMW-Ub (K562 leukemia cells): caused the accumulation
- Bcr-Abl level (K562 leukemia cells): decrease
- G1 and apoptotic (sub G1) cells (K562 leukemia cells; 24 h incubation, FACS): dose-dependent increase
- Bcr-Abl degradation in the presence of bortezomib (K562 leukemia cells; C17 50 μM, bortezomib 6 μM, 4 h): did not prevent
- kcat as substrate (trypsin): 0.02 s⁻¹

Compound: NCc1ccc(OC(=O)Oc2cccc3ccccc23)cc1 [C18]
- EC50 [2]: < 50 µM
- GFP fluorescence in G76VUb-GFP assay [3]: failed to increase
- accumulation of K48-linked HMW-Ub (K562 leukemia cells): caused the accumulation
- Bcr-Abl level (K562 leukemia cells): decrease

Compound: CC(C)(C)OC(=O)NCc1ccc(OC(=O)Oc2ccc3ccccc3c2)cc1 [C19]
- DUB inhibitory activity, SAR statement in words [1]: Inhibitory activity was not recovered

Compound: CC(C)(C)CNCc1ccc(OC(=O)Oc2ccc3ccccc3c2)cc1 [C20]
- DUB inhibitory activity, SAR statement in words [1]: Inhibitory activity was retained

Compound: CC(C)CNCc1ccc(OC(=O)Oc2ccc3ccccc3c2)cc1 [C21]
- DUB inhibitory activity, SAR statement in words [1]: somewhat deleterious

Compound: N/N=C/NCc1ccc(OC(=O)Oc2ccc3ccccc3c2)cc1 [C22]
- inhibition of SENP6-catalyzed deSUMOylation of RanGap (SENP6): failed to inhibit
- DUB inhibitory activity, SAR statement in words [1]: efficacious
- kcat as substrate (trypsin): 0.001 s⁻¹

Compound: CC(C)(C)OC(=O)NCc1ccc(OC(=O)Oc2ccc(Cl)cc2)cc1 [C23]
- DUB inhibitory activity, SAR statement in words [1]: Inhibitory activity was not recovered

Compound: O=C1/C(=C/c2ccc([N+](=O)[O-])cc2)CS(=O)(=O)C/C1=C\c1ccc([N+](=O)[O-])cc1 [G5, G5 isopeptidase inhibitor 1, reference compound]
- GFP fluorescence in G76VUb-GFP assay [3]: No significant increase
- stabilization of the HMW-Ub pool (in words) [1]: stabilized

Compound: Cc1cc(C(=O)CN2CCCC2)c(C)n1-c1ccc(F)cc1 [IU1, reference compound]
- stabilization of the HMW-Ub pool (in words) [1]: little effect

Compound: Cc1ccc(/C=C2\CNC/C(=C\c3ccc(C)cc3)C2=O)cc1 [NSC-632839]
- kon (USP9x): 49 to 140 M⁻¹ s⁻¹

Compound: CC(C)C[C@H](NC(=O)[C@H](Cc1ccccc1)NC(=O)c1cnccn1)B(O)O [bortezomib, reference compound]
- GFP fluorescence in G76VUb-GFP assay [3]: significantly increased
- stabilization of the HMW-Ub pool (in words) [1]: failed to stabilize

Compound: chymotrypsin (Bos taurus)
- Km [6]: 1 µM
- kcat [6]: 0.03 s⁻¹
- Km [7]: 1 µM
- kcat [7]: 0.03 s⁻¹
